Measured values from article PMC3103050 (Genes to cells : devoted to molecular & cellular mechanisms, 2009).
Read-outs that look alike come from different tables or passages of the source. Each block holds one molecule with its values, some of them ahead of it.

T1: His-REV1(1130–1251) (Homo sapiens, UniProt Q9UBZ9)
T1 sequence (Q9UBZ9 1130-1251): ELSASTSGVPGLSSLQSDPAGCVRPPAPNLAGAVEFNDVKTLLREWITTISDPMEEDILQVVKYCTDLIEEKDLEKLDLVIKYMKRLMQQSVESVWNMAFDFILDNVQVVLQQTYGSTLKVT

T2: His-REV1(1130–1251) (human, UniProt Q9UBZ9 1130-1251)
T2 sequence (looked up): T1 sequence (Q9UBZ9 1130-1251)

T3: His-Polκ(1–615) (human, UniProt Q9UBT6 1-615)
T3 sequence (looked up): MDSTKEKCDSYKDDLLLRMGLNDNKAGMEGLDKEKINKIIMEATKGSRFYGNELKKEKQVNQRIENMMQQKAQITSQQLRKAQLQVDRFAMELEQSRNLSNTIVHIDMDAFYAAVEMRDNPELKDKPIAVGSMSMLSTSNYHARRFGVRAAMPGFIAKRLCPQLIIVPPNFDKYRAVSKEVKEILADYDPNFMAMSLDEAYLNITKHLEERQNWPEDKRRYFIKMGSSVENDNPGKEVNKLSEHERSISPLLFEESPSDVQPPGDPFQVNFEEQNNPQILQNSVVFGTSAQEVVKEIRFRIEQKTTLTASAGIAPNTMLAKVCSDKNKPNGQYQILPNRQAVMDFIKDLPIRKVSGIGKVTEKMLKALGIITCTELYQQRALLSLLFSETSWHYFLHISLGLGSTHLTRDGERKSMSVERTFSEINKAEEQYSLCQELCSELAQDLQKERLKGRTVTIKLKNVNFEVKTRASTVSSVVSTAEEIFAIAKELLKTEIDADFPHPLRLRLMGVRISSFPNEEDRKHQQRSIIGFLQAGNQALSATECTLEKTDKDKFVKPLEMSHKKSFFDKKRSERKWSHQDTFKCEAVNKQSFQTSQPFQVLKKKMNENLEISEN

B1: GST-REV1(826–1251) (domain or fragment, human, UniProt Q9UBZ9 826-1251, looked up)
chain: PTNLNPSTCPSRPSVQSSHFPSGSYSVRDVFQVQKAKKSTEEEHKEVFRAAVDLEISSASRTCTFLPPFPAHLPTSPDTNKAESSGKWNGLHTPVSVQSRLNLSIEVPSPSQLDQSVLEALPPDLREQVEQVCAVQQAESHGDKKKEPVNGCNTGILPQPVGTVLLQIPEPQESNSDAGINLIALPAFSQVDPEVFAALPAELQRELKAAYDQRQRQGENSTHQQSASASVPKNPLLHLKAAVKEKKRNKKKKTIGSPKRIQSPLNNKLLNSPAKTLPGACGSPQKLIDGFLKHEGPPAEKPLEELSASTSGVPGLSSLQSDPAGCVRPPAPNLAGAVEFNDVKTLLREWITTISDPMEEDILQVVKYCTDLIEEKDLEKLDLVIKYMKRLMQQSVESVWNMAFDFILDNVQVVLQQTYGSTLKVT

How the values were obtained:
His-REV1(1130–1251) [1] = molecular target: T1, His-REV1(1130–1251); experiment: Surface plasmon resonance, His-REV1; type: binding; conditions: SPR, BIACORE 2000, CM5 chip; His-REV1(1130–1251) 1.1 µM in Fig. 2A
How it was run: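 SPR on BIACORE 2000. Synthetic peptides carrying an added N-terminal Cys were thiol-coupled to CM5 dextran. His-REV1(1130–1251) was cut from a GST-His fusion with Factor Xa, purified on Ni-NTA, then cleared of uncleaved fusion on glutathione resin. Varying concentrations were injected in 10 mM HEPES pH 7.5, 150 mM NaCl, 3 mM EDTA, 0.005% P20 at 20 µl/min, 25°C; contact 60 s, dissociation 120 s. Control-cell signal was subtracted. Kd came from equilibrium analysis of mean signals.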

REV1(1130–1218) = experiment: Surface plasmon resonance, REV1; type: binding, human; conditions: SPR; REV1 derivative lacking a portion essential for the interaction with Polκ; data not shown
PCNA [2] = molecular target: PCNA (Homo sapiens, UniProt P12004); experiment: Surface plasmon resonance, PCNA binding to immobilized peptides; conditions: SPR; data not shown
PCNA (Homo sapiens, UniProt P12004), sequence (P12004 whole entry, species assumed): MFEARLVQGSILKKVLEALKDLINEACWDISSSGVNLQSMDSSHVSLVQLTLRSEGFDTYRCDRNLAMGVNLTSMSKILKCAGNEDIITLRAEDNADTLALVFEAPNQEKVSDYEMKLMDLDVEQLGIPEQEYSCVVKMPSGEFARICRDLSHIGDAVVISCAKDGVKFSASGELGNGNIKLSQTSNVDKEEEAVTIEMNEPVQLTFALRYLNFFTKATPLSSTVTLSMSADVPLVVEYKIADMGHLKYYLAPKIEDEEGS
How it was run: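 PCNA binding by SPR against synthetic peptides that carry an added N-terminal Cys, coupled through the sulfhydryl to CM5 carboxylated dextran sensor chips by thiol activation chemistry. The peptide–protein signal minus the control-cell signal was analysed and scored + or −.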

PCNA [3] = molecular target: T4, PCNA (UniProt P12004 1-261); experiment: SPR
T4 sequence (P12004 whole entry): as the sequence (P12004 whole entry, species assumed) above

PCNA [4] = molecular target: T4, PCNA; experiment: SPR; remark: listed apart in the source
His-REV1(1130–1251) [5] = molecular target: T2, His-REV1(1130–1251); experiment: SPR
GST-REV1(826–1251) = molecular target: B1; experiment: pull-down
His-Polκ(1–615) = molecular target: T3, His-Polκ(1–615); experiment: pull-down

Molecule: CEMSHKKSAADKKRSER [κ560-575AA]
Binding of His-REV1(1130–1251) / REV1-CTD to immobilized peptide (in words) (His-REV1(1130–1251) [1]): but not to κ560-575AA
Interaction of REV1(1130–1218) with immobilized peptide (in words) (REV1(1130–1218)): failed to interact

Binding of His-REV1(1130–1251) / REV1-CTD to immobilized peptide (in words) (His-REV1(1130–1251) [1]): failure of κ558-571FF to bind REV1-CTD
Molecule: CPLEMSHKKSFFDKK [κ558-571FF]

PCNA binding to immobilized peptide (in words) (PCNA [2]): failed to bind
Molecule: CKRPRPEGMQTLESAAKPLTH [η694-713AA]

Kd (PCNA [3]): ~400 nM
Kd (PCNA [4]): ~300 nM
Molecule: CKRPRPEGMQTLESFFKPLTH [η694-713FF]

Kd (His-REV1(1130–1251) [5]): 7.6 µM
Molecule: CEMSHKKSFFDKKRSER [κ560-575FF]

binding result (GST-REV1(826–1251)): binds
Molecule: CSHKKSFFDKKRSER [κ562-575FF]

Molecule: B1
binding result (His-Polκ(1–615)): binds

Kd (His-REV1(1130–1251) [5]): 13 µM
Molecule: CQSTGTEPFFKQKSLLL [η524-539FF]

binding result (GST-REV1(826–1251)): binds
Molecule: CKKSFFDKKRSER [κ564-575FF]

Kd (His-REV1(1130–1251) [5]): 69 µM
Molecule: CASRGVLSFFSKKQMQD [ι539-554FF]
